Data from ChEMBL document CHEMBL1129433, “On the bioisosteric potential of diazines: diazine analogues of the combined thromboxane A2 receptor antagonist and synthetase inhibitor Ridogrel” (J Med Chem, 1996).

What was measured:
Thromboxane A2 receptor [1] = biological target: T1, Thromboxane A2 receptor (Homo sapiens, UniProt P21731); assay: TXA2 receptor antagonism, measured by the displacement of [3H]SQ29,548 from the PGH-2/TXA-2 receptor on human platelets; format: functional
T1 sequence (P21731 whole entry): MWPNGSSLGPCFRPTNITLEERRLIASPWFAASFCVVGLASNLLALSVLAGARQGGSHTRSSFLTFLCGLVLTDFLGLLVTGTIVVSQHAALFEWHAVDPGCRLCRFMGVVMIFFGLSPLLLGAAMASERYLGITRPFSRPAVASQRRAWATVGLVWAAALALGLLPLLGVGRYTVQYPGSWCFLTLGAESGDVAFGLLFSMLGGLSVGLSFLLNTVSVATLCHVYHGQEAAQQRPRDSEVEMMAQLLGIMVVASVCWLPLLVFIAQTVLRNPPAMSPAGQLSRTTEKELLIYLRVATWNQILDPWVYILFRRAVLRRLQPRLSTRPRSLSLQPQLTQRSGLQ
Outline: (§1)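 Human gel-filtered platelets were used. Nonspecific binding was defined with U 46,619 at 30 µM final in place of the test compound. IC50 is the concentration giving 50% displacement of [³H]SQ 29,548.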

Homo sapiens [2] = species on record: Homo sapiens; assay: Inhibition of collagen-induced platelet aggregation in human platelet rich plasma; format: functional
Outline: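 PRP and PPP were prepared from human blood by centrifugation at 1000 rpm and 4000 rpm respectively, each for 10 min at 10 °C. PRP was adjusted to […]. Collagen was 0.53 µg/mL final. Optical density of stirred PRP was recorded for 4 min, at least in duplicate. PRP and PPP set 0% and 100% light transmission. EC50 was taken from the concentration–inhibition curve.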

Thromboxane-A synthase = biological target: T2, Thromboxane-A synthase (Homo sapiens, UniProt P24557); assay: TXA2 synthetase inhibition measured by the inhibition of TXB2 formation by human gel-filtered platelets incubated with [14C]arachidonic acid
T2 sequence (P24557 whole entry): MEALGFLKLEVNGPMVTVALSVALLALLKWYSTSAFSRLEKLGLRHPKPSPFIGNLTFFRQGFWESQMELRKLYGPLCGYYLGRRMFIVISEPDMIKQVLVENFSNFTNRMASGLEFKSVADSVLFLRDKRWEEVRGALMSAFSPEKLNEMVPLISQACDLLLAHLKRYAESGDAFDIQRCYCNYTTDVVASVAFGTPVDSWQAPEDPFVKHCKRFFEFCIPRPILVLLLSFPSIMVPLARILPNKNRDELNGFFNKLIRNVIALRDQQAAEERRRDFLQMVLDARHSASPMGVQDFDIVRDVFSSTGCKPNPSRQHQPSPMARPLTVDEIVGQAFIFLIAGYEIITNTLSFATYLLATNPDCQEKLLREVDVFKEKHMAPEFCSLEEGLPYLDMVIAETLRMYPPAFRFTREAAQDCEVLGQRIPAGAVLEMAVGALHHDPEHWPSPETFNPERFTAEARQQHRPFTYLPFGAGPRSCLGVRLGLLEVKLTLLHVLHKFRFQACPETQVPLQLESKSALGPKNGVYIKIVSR

Homo sapiens [3] = species on record: Homo sapiens; assay: In vitro inhibition of collagen-induced platelet aggregation in human platelet-rich plasma (PRP) at 273 uM; format: functional
Homo sapiens [4] = species on record: Homo sapiens; assay: In vitro inhibition of collagen-induced platelet aggregation in human platelet-rich plasma (PRP) at 291 uM; format: functional
Homo sapiens [5] = species on record: Homo sapiens; assay: In vitro inhibition of collagen-induced platelet aggregation in human platelet-rich plasma (PRP) at 278uM; format: functional
Thromboxane A2 receptor [6] = biological target: T1, Thromboxane A2 receptor; assay: TXA2 receptor antagonism, measured by the displacement of [3H]SQ-29548 from the PGH-2/TXA-2 receptor on human platelets; format: functional; outline: as §1

SMILES | IC50 (Thromboxane A2 receptor [1]) | EC50 (Homo sapiens [2]) | IC50 (Thromboxane-A synthase) | also measured
O=C(O)CCCCCO/N=C(\c1ccccc1)c1ccncn1 | 5 µM | 112 µM | > 10 µM | 
O=C(O)CCCCO/N=C(\c1ccccc1)c1ncccn1 |  |  | > 100 µM | inhibition at 273 µM (Homo sapiens [3]): 0%
O=C(O)CCCCCO/N=C(/c1ccccc1)c1ccncn1 | 25 µM | 236 µM | > 10 µM | 
O=C(O)CCCCCO/N=C(/c1ccccc1)c1cncnc1 | 8.8 µM | 127 µM | > 10 µM | 
O=C(O)CCCO/N=C(/c1ccccc1)c1ccncn1 |  |  |  | inhibition at 273 µM (Homo sapiens [3]): 38%
O=C(O)CCCO/N=C(/c1ccccc1)c1cncnc1 |  |  |  | inhibition at 273 µM (Homo sapiens [3]): 17%
O=C(O)CCCCO/N=C(\c1ccccc1)c1cnccn1 | 47 µM | 91 µM | 0.079 µM | 
O=C(O)CCCO/N=C(/c1ccccc1)c1ccnnc1 |  |  |  | inhibition at 273 µM (Homo sapiens [3]): 21%
O=C(O)CCCCO/N=C(/c1ccccc1)c1cnccn1 | 24 µM | 94 µM | 0.62 µM | 
O=C(O)CCCCCO/N=C(/c1cccc(C(F)(F)F)c1)c1cnccn1 |  |  |  | inhibition at 291 µM (Homo sapiens [4]): 47%
O=C(O)CCCO/N=C(/c1ccccc1)c1cccnn1 |  |  |  | inhibition at 273 µM (Homo sapiens [3]): 2%
O=C(O)CCCO/N=C(\c1ccccc1)c1cccnn1 |  |  |  | inhibition at 273 µM (Homo sapiens [3]): 4%
O=C(O)CCCO/N=C(\c1ccccc1)c1ccncn1 |  |  |  | inhibition at 273 µM (Homo sapiens [3]): 34%
O=C(O)CCCO/N=C(/c1ccccc1)c1ncccn1 |  |  |  | inhibition at 273 µM (Homo sapiens [3]): 0%
O=C(O)CCCCO/N=C(/c1ccccc1)c1ncccn1 |  |  | > 10 µM | inhibition at 273 µM (Homo sapiens [3]): 0%
O=C(O)CCCCO/N=C(/c1ccccc1)c1cccnn1 | 71 µM | 217 µM | > 100 µM | 
O=C(O)CCCCCO/N=C(/c1ccccc1)c1ncccn1 |  |  |  | inhibition at 273 µM (Homo sapiens [3]): 0%
O=C(O)CCCCCO/N=C(\c1ccccc1)c1cccnn1 |  | 203 µM |  | 
O=C(O)CCCCCO/N=C(/c1ccccc1)c1cnccn1 |  | 216 µM |  | 
O=C(O)CCCCCO/N=C(\c1ccccc1)c1cnccn1 |  | 131 µM |  | 
O=C(O)CCCCO/N=C(\c1ccccc1)c1cncnc1 | 20 µM |  | 0.075 µM | inhibition at 278 µM (Homo sapiens [5]): 40%
O=C(O)CCCCO/N=C(\c1ccccc1)c1ccncn1 | 30 µM | 274 µM | > 100 µM | 
O=C(O)CCCO/N=C(\c1ccccc1)c1ncccn1 |  |  |  | inhibition at 273 µM (Homo sapiens [3]): 0%
O=C(O)CCCCO/N=C(/c1ccccc1)c1ccncn1 | 25 µM | 255 µM | > 100 µM | 
O=C(O)CCCCCO/N=C(/c1ccccc1)c1cccnn1 |  | 204 µM |  | 
O=C(O)CCCO/N=C(\c1ccccc1)c1cncnc1 |  |  |  | inhibition at 273 µM (Homo sapiens [3]): 46%
O=C(O)CCCO/N=C(/c1ccccc1)c1cnccn1 |  |  |  | inhibition at 273 µM (Homo sapiens [3]): 19%
O=C(O)CCCCCO/N=C(\c1ccccc1)c1ncccn1 |  |  |  | inhibition at 273 µM (Homo sapiens [3]): 0%
O=C(O)CCCO/N=C(\c1ccccc1)c1cnccn1 |  |  |  | inhibition at 273 µM (Homo sapiens [3]): 47%

Second part, led by results:

IC50 (Thromboxane A2 receptor [1]) | EC50 (Homo sapiens [2]) | IC50 (Thromboxane-A synthase) | SMILES | also measured
1.5 µM | 32 µM | 0.039 µM | O=C(O)CCCCO/N=C(/c1cncnc1)c1cccc(C(F)(F)F)c1 | 
11 µM | 190 µM | 0.006 µM | O=C(O)CCCCO/N=C(\c1cccc(C(F)(F)F)c1)c1cnccn1 | 
 | 251 µM |  | O=C(O)CCCCCO/N=C(\c1cccc(C(F)(F)F)c1)c1cnccn1 | 
 | 184 µM |  | O=C(O)CCCCCO/N=C(/c1cccc(C(F)(F)F)c1)c1ccncn1 | 
1.1 µM | 25 µM | > 10 µM | O=C(O)CCCCCO/N=C(\c1cccc(C(F)(F)F)c1)c1ccncn1 | 
 | 241 µM |  | O=C(O)CCCCCO/N=C(\c1cccc(C(F)(F)F)c1)c1cccnn1 | 
10 µM | 78 µM | > 100 µM | O=C(O)CCCCO/N=C(\c1cccc(C(F)(F)F)c1)c1cccnn1 | 
 | 291 µM |  | O=C(O)CCCCCO/N=C(\c1cccc(C(F)(F)F)c1)c1ncccn1 | 
52 µM | 214 µM | > 10 µM | O=C(O)CCCCO/N=C(/c1cccc(C(F)(F)F)c1)c1ncccn1 | 
33 µM | 227 µM | 0.26 µM | O=C(O)CCCCO/N=C(\c1ccccc1)c1ccnnc1 | 
99 µM | 272 µM | > 10 µM | O=C(O)CCCCO/N=C(\c1cccc(C(F)(F)F)c1)c1ncccn1 | 
13 µM | 163 µM | 8.8 µM | O=C(O)CCCCO/N=C(/c1ccccc1)c1ccnnc1 | 
7.1 µM | 59 µM | 3.8 µM | O=C(O)CCCCCO/N=C(\c1ccccc1)c1ccnnc1 | 
1.5 µM | 65 µM | 2.9 µM | O=C(O)CCCCO/N=C(/c1cccc(C(F)(F)F)c1)c1cnccn1 | 
 | 291 µM |  | O=C(O)CCCCCO/N=C(\c1cncnc1)c1cccc(C(F)(F)F)c1 | 
6 µM | 52 µM | 0.016 µM | O=C(O)CCCCO/N=C(/c1ccnnc1)c1cccc(C(F)(F)F)c1 | 
1.4 µM | 19 µM | > 10 µM | O=C(O)CCCCO/N=C(\c1cccc(C(F)(F)F)c1)c1ccncn1 | 
 | 245 µM |  | O=C(O)CCCO/N=C(\c1ccccc1)c1ccnnc1 | 
7.7 µM | 81 µM | > 10 µM | O=C(O)CCCCCO/N=C(/c1ccccc1)c1ccnnc1 | 
29 µM | 186 µM | 0.693 µM | O=C(O)CCCCCO/N=C(/c1ccnnc1)c1cccc(C(F)(F)F)c1 | 
7.2 µM | 191 µM | 0.573 µM | O=C(O)CCCCO/N=C(/c1ccccc1)c1cncnc1 | 
1.8 µM | 30 µM | 6.63 µM | O=C(O)CCCCO/N=C(\c1ccnnc1)c1cccc(C(F)(F)F)c1 | 
 | 200 µM |  | O=C(O)CCCCCO/N=C(/c1cncnc1)c1cccc(C(F)(F)F)c1 | 
 |  | > 100 µM | O=C(O)CCCCO/N=C(\c1ccccc1)c1cccnn1 | inhibition at 278 µM (Homo sapiens [5]): 47%; IC50 (Thromboxane A2 receptor [6]): 104 µM
2.5 µM | 71 µM | > 100 µM | O=C(O)CCCCO/N=C(/c1cccc(C(F)(F)F)c1)c1ccncn1 | 
0.36 µM | 12 µM | 6.1 µM | O=C(O)CCCCO/N=C(\c1cncnc1)c1cccc(C(F)(F)F)c1 | 
21 µM |  | > 10 µM | O=C(O)CCCCCO/N=C(\c1ccnnc1)c1cccc(C(F)(F)F)c1 | inhibition at 291 µM (Homo sapiens [4]): 26%
 | 41 µM | 0.007 µM | O=C(O)CCCCO/N=C(/c1cccnc1)c1cccc(C(F)(F)F)c1 [RIDOGREL] | 
